6 compounds from ChEMBL document CHEMBL1250442, “Inhibiting gene expression at transcription start sites in chromosomal DNA with antigene RNAs” (Nat Chem Biol, 2005) can be followed below.

Test [1] deals with T47D. Put plainly: Inhibition of PR-A mRNA gene expression in human T47D cells at 100 nM by syber green assay. The class given is functional. In a few lines: (§1)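 T47D cells plated at 80,000/well without antibiotics two days before Oligofectamine transfection with agRNA duplex (25 or 100 nM final); medium changed at 24 h, harvest day 5 unless stated otherwise. TRIzol total RNA; PR mRNA by real-time PCR with SYBR Green: 50 °C 2 min, 95 °C 10 min, 40 cycles 95 °C 15 s/60 °C 1 min.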

The test system of test [2] is T47D. Put plainly: Inhibition of PR-B gene expression in human T47D cells at 25 nM by syber green assay in presence of 10 nM estradiol. It counts as functional, cell-based.
For test [3], the system named is T47D. Put plainly: Inhibition of PR-A gene expression in human T47D cells at 25 nM by syber green assay. The class given is functional. In a few lines: as §1
Test [4] concerns T47D. Put plainly: Inhibition of PR-B gene expression in human T47D cells at 25 nM by syber green assay. The class given is functional. In a few lines: as §1
Test [5] concerns T47D. Put plainly: Inhibition of PR-B mRNA gene expression in human T47D cells at 100 nM by syber green assay. The class given is functional. The method, boiled down:
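T47D cells in RPMI-1640 with 10% FBS, NEAA, insulin, 37 °C, 5% CO2. Plated two days before transfection without antibiotics. Oligofectamine-mediated duplex RNA transfection at 100 nM final, medium changed at 24 h, harvest five days post-transfection. Total RNA extracted with TRIzol. hPR mRNA quantified by SYBR Green qPCR: 50 °C 2 min, 95 °C 10 min, then 40 cycles of 95 °C 15 s / 60 °C 1 min.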

Test [6] deals with T47D. Put plainly: Inhibition of PR-A gene expression in human T47D cells at 25 nM by syber green assay in presence of 10 nM estradiol. It counts as functional, cell-based.

Activity calls are given as the source filed them. The rule behind the calls is not given here.

Broadly, the inhibition is the change of the read-out against control, counted positive when it falls. Turning to `Cc1cn(CC(=O)N(CCNC(=O)CN(CCNC(=O)CN(CCNC(=O)CN(CCNC(=O)CN(CCNC(=O)CN(CCNC(=O)CN(CCNC(=O)CN(CCNC(=O)CN(CCNC(=O)CN(CCNC(=O)CN(CCNC(=O)CN(CCNC(=O)CN(CCNC(=O)CN(CCNC(=O)CN(CCNC(=O)CN(CCNC(=O)CN(CCNC(=O)CN(CCNC(=O)CN(CCNC(=O)CN(CCNC(=O)CN(CCNC(=O)CN)C(=O)Cn2ccc(=O)[nH]c2=O)C(=O)Cn2ccc(N)nc2=O)C(=O)Cn2ccc(=O)[nH]c2=O)C(=O)Cn2cnc3c(=O)[nH]c(N)nc32)C(=O)Cn2cnc3c(=O)[nH]c(N)nc32)C(=O)Cn2ccc(N)nc2=O)C(=O)Cn2ccc(N)nc2=O)C(=O)Cn2cnc3c(N)ncnc32)C(=O)Cn2cnc3c(=O)[nH]c(N)nc32)C(=O)Cn2ccc(=O)[nH]c2=O)C(=O)Cn2ccc(N)nc2=O)C(=O)Cn2ccc(N)nc2=O)C(=O)Cn2cnc3c(N)ncnc32)C(=O)Cn2ccc(N)nc2=O)C(=O)Cn2cnc3c(N)ncnc32)C(=O)Cn2cnc3c(=O)[nH]c(N)nc32)C(=O)Cn2ccc(N)nc2=O)C(=O)Cn2ccc(=O)[nH]c2=O)C(=O)Cn2cnc3c(=O)[nH]c(N)nc32)C(=O)Cn2cc(C)c(=O)[nH]c2=O)CC(=O)O)c(=O)[nH]c1=O`, the inhibition at 0.1 µM in the test on T47D [1] is 97%; with T47D [5], 100%. Besides, the inhibition result with T47D [2] and in the test with T47D [6] was “Active” each time. For the same compound, the inhibition at 0.025 µM in the test with T47D [3] came to 38%; in the test with T47D [4] it was 50%.
Turning to `Cc1cn(CC(=O)N(CCNC(=O)CN(CCNC(=O)CN(CCNC(=O)CN(CCNC(=O)CN(CCNC(=O)CN(CCNC(=O)CN(CCNC(=O)CN(CCNC(=O)CN(CCNC(=O)CN(CCNC(=O)CN(CCNC(=O)CN(CCNC(=O)CN(CCNC(=O)CN(CCNC(=O)CN(CCNC(=O)CN(CCNC(=O)CN(CCNC(=O)CN(CCNC(=O)CN(CCNC(=O)CN(CCNC(=O)CN)C(=O)Cn2cnc3c(N)ncnc32)C(=O)Cn2cnc3c(N)ncnc32)C(=O)Cn2cnc3c(N)ncnc32)C(=O)Cn2cnc3c(=O)[nH]c(N)nc32)C(=O)Cn2ccc(N)nc2=O)C(=O)Cn2ccc(=O)[nH]c2=O)C(=O)Cn2cnc3c(=O)[nH]c(N)nc32)C(=O)Cn2ccc(=O)[nH]c2=O)C(=O)Cn2ccc(N)nc2=O)C(=O)Cn2ccc(=O)[nH]c2=O)C(=O)Cn2cnc3c(=O)[nH]c(N)nc32)C(=O)Cn2cnc3c(=O)[nH]c(N)nc32)C(=O)Cn2ccc(N)nc2=O)C(=O)Cn2ccc(N)nc2=O)C(=O)Cn2cnc3c(N)ncnc32)C(=O)Cn2cnc3c(=O)[nH]c(N)nc32)C(=O)Cn2ccc(=O)[nH]c2=O)C(=O)Cn2ccc(N)nc2=O)C(=O)Cn2ccc(N)nc2=O)CC(=O)NCCN(CC(=O)NCC(=O)O)C(=O)Cn2cc(C)c(=O)[nH]c2=O)c(=O)[nH]c1=O`, the inhibition at 0.1 µM in the test on T47D [1] and in the test with T47D [5] was below 20% each time. Also, the inhibition entry with T47D [2] and in the test with T47D [6] was “Active” in each case. Moreover, the inhibition at 0.025 µM in the test with T47D [3] and in the test on T47D [4] was below 20% each time.
On to `Cc1cn(CC(=O)N(CCNC(=O)CN(CCNC(=O)CN(CCNC(=O)CN(CCNC(=O)CN(CCNC(=O)CN(CCNC(=O)CN(CCNC(=O)CN(CCNC(=O)CN(CCNC(=O)CN(CCNC(=O)CN(CCNC(=O)CN(CCNC(=O)CN(CCNC(=O)CN(CCNC(=O)CN(CCNC(=O)CN(CCNC(=O)CN(CCNC(=O)CN(CCNC(=O)CN(CCNC(=O)CN(CCNC(=O)CN)C(=O)Cn2cnc3c(N)ncnc32)C(=O)Cn2cnc3c(=O)[nH]c(N)nc32)C(=O)Cn2cnc3c(=O)[nH]c(N)nc32)C(=O)Cn2ccc(N)nc2=O)C(=O)Cn2cnc3c(=O)[nH]c(N)nc32)C(=O)Cn2ccc(=O)[nH]c2=O)C(=O)Cn2ccc(=O)[nH]c2=O)C(=O)Cn2cnc3c(=O)[nH]c(N)nc32)C(=O)Cn2ccc(=O)[nH]c2=O)C(=O)Cn2ccc(=O)[nH]c2=O)C(=O)Cn2cnc3c(N)ncnc32)C(=O)Cn2cnc3c(=O)[nH]c(N)nc32)C(=O)Cn2cnc3c(N)ncnc32)C(=O)Cn2cnc3c(N)ncnc32)C(=O)Cn2cnc3c(N)ncnc32)C(=O)Cn2cnc3c(=O)[nH]c(N)nc32)C(=O)Cn2ccc(N)nc2=O)C(=O)Cn2ccc(=O)[nH]c2=O)C(=O)Cn2cnc3c(=O)[nH]c(N)nc32)CC(=O)NCCN(CC(=O)NCC(=O)O)C(=O)Cn2cc(C)c(=O)[nH]c2=O)c(=O)[nH]c1=O`, for which the inhibition at 0.1 µM in the test on T47D [1] stood at 80%; in the test with T47D [5], 99%. The inhibition entry in the test with T47D [2] and in the test on T47D [6] was “Active” in each case. Besides, the inhibition at 0.025 µM in the test with T47D [3] is 57%; in the test with T47D [4] it was 73%.
Regarding `Cc1cn(CC(=O)N(CCNC(=O)CN(CCNC(=O)CN(CCNC(=O)CN(CCNC(=O)CN(CCNC(=O)CN(CCNC(=O)CN(CCNC(=O)CN(CCNC(=O)CN(CCNC(=O)CN(CCNC(=O)CN(CCNC(=O)CN(CCNC(=O)CN(CCNC(=O)CN(CCNC(=O)CN(CCNC(=O)CN(CCNC(=O)CN(CCNC(=O)CN(CCNC(=O)CN(CCNC(=O)CN(CCNC(=O)CN)C(=O)Cn2ccc(=O)[nH]c2=O)C(=O)Cn2ccc(N)nc2=O)C(=O)Cn2ccc(N)nc2=O)C(=O)Cn2ccc(N)nc2=O)C(=O)Cn2ccc(=O)[nH]c2=O)C(=O)Cn2cnc3c(N)ncnc32)C(=O)Cn2cnc3c(=O)[nH]c(N)nc32)C(=O)Cn2cnc3c(N)ncnc32)C(=O)Cn2cnc3c(=O)[nH]c(N)nc32)C(=O)Cn2cnc3c(=O)[nH]c(N)nc32)C(=O)Cn2cnc3c(N)ncnc32)C(=O)Cn2cnc3c(=O)[nH]c(N)nc32)C(=O)Cn2cnc3c(=O)[nH]c(N)nc32)C(=O)Cn2cnc3c(N)ncnc32)C(=O)Cn2cnc3c(=O)[nH]c(N)nc32)C(=O)Cn2cnc3c(=O)[nH]c(N)nc32)C(=O)Cn2ccc(N)nc2=O)C(=O)Cn2cnc3c(=O)[nH]c(N)nc32)C(=O)Cn2ccc(=O)[nH]c2=O)CC(=O)NCCN(CC(=O)NCC(=O)O)C(=O)Cn2cc(C)c(=O)[nH]c2=O)c(=O)[nH]c1=O`, the results for the inhibition at 0.1 µM with T47D [1] and in the test with T47D [5] were 41% and 48%, respectively. The inhibition entry in the test with T47D [2] and with T47D [6] was “Active” in each case. The inhibition at 0.025 µM with T47D [3] and in the test on T47D [4] was below 20% throughout.
Take `Cc1cn(CC(=O)N(CCNC(=O)CN(CCNC(=O)CN(CCNC(=O)CN(CCNC(=O)CN(CCNC(=O)CN(CCNC(=O)CN(CCNC(=O)CN(CCNC(=O)CN(CCNC(=O)CN(CCNC(=O)CN(CCNC(=O)CN(CCNC(=O)CN(CCNC(=O)CN(CCNC(=O)CN(CCNC(=O)CN(CCNC(=O)CN(CCNC(=O)CN(CCNC(=O)CN(CCNC(=O)CN(CCNC(=O)CN)C(=O)Cn2cnc3c(N)ncnc32)C(=O)Cn2cnc3c(=O)[nH]c(N)nc32)C(=O)Cn2ccc(N)nc2=O)C(=O)Cn2ccc(=O)[nH]c2=O)C(=O)Cn2cnc3c(=O)[nH]c(N)nc32)C(=O)Cn2ccc(=O)[nH]c2=O)C(=O)Cn2ccc(N)nc2=O)C(=O)Cn2ccc(=O)[nH]c2=O)C(=O)Cn2cnc3c(=O)[nH]c(N)nc32)C(=O)Cn2cnc3c(=O)[nH]c(N)nc32)C(=O)Cn2ccc(N)nc2=O)C(=O)Cn2ccc(N)nc2=O)C(=O)Cn2cnc3c(N)ncnc32)C(=O)Cn2cnc3c(=O)[nH]c(N)nc32)C(=O)Cn2ccc(=O)[nH]c2=O)C(=O)Cn2ccc(N)nc2=O)C(=O)Cn2ccc(N)nc2=O)C(=O)Cn2cnc3c(N)ncnc32)C(=O)Cn2ccc(N)nc2=O)CC(=O)NCCN(CC(=O)NCC(=O)O)C(=O)Cn2cc(C)c(=O)[nH]c2=O)c(=O)[nH]c1=O`: the figures for the inhibition at 0.1 µM in the test with T47D [1] and with T47D [5] were 63% and 87%, respectively. The inhibition entry in the test on T47D [2] and with T47D [6] was “Active” each time. The results for the inhibition at 0.025 µM in the test on T47D [3] and in the test on T47D [4] were 34% and 40%, respectively.
Turning to `Cc1cn([C@@H]2O[C@H](COP(=O)(O)O[C@H]3C[C@H](n4cc(C)c(=O)[nH]c4=O)O[C@@H]3COP(=O)(O)O[C@H]3[C@@H](O)[C@H](n4ccc(N)nc4=O)O[C@@H]3COP(=O)(O)O[C@H]3[C@@H](O)[C@H](n4cnc5c(=O)[nH]c(N)nc54)O[C@@H]3COP(=O)(O)O[C@H]3[C@@H](O)[C@H](n4cnc5c(N)ncnc54)O[C@@H]3COP(=O)(O)O[C@H]3[C@@H](O)[C@H](n4ccc(N)nc4=O)O[C@@H]3COP(=O)(O)O[C@H]3[C@@H](O)[C@H](n4cnc5c(N)ncnc54)O[C@@H]3COP(=O)(O)O[C@H]3[C@@H](O)[C@H](n4ccc(N)nc4=O)O[C@@H]3COP(=O)(O)O[C@H]3[C@@H](O)[C@H](n4ccc(N)nc4=O)O[C@@H]3COP(=O)(O)O[C@H]3[C@@H](O)[C@H](n4ccc(=O)[nH]c4=O)O[C@@H]3COP(=O)(O)O[C@H]3[C@@H](O)[C@H](n4cnc5c(=O)[nH]c(N)nc54)O[C@@H]3COP(=O)(O)OC3[C@@H](O)[C@H](n4cnc5c(N)ncnc54)O[C@@H]3COP(=O)(O)O[C@H]3[C@@H](O)[C@H](n4ccc(N)nc4=O)O[C@@H]3COP(=O)(O)O[C@H]3[C@@H](O)[C@H](n4cnc5c(=O)[nH]c(N)nc54)O[C@@H]3COP(=O)(O)O[C@H]3[C@@H](O)[C@H](n4cnc5c(=O)[nH]c(N)nc54)O[C@@H]3COP(=O)(O)O[C@H]3[C@@H](O)[C@H](n4cnc5c(=O)[nH]c(N)nc54)O[C@@H]3COP(=O)(O)O[C@H]3[C@@H](O)[C@H](n4ccc(=O)[nH]c4=O)O[C@@H]3COP(=O)(O)O[C@H]3[C@@H](O)[C@H](n4ccc(N)nc4=O)O[C@@H]3COP(=O)(O)O[C@H]3[C@@H](O)[C@H](n4ccc(=O)[nH]c4=O)O[C@@H]3COP(=O)(O)O[C@H]3[C@@H](O)[C@H](n4cnc5c(=O)[nH]c(N)nc54)O[C@@H]3COP(=O)(O)O[C@H]3[C@@H](O)[C@H](n4ccc(=O)[nH]c4=O)O[C@@H]3CO)[C@@H](O)[C@H]2O)c(=O)[nH]c1=O` (some centres undefined), the results for the inhibition at 0.1 µM in the test with T47D [1] and with T47D [5] were 67% and 91%, respectively. Moreover, the inhibition at 0.025 µM in the test on T47D [3] came out at 53%; with T47D [4], 75%.
